# Shown are actives, neighbours in structure and some others; about 1.4% of the full set was active somewhere.
# NR1D1 modulator = modulators of Rev-erb alpha DNA binding, primary screen, biochemical, FITC-DNA, fluorescence polarization, uHTS. Nuclear receptor subfamily 1 group D member 1 (Homo sapiens), P20393. Rev-erbα–FITC-DNA binding, 90 min. 370,000 tested, 0.79% active. activity, % at 10 µM;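 active = activity above about 14%, limit read from the data; passing the limit was not always enough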;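 also: 0% = DMSO wells with 35 nM protein and 100% = DMSO wells with 750 nM protein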
# Target sequence (P20393 whole entry, looked up): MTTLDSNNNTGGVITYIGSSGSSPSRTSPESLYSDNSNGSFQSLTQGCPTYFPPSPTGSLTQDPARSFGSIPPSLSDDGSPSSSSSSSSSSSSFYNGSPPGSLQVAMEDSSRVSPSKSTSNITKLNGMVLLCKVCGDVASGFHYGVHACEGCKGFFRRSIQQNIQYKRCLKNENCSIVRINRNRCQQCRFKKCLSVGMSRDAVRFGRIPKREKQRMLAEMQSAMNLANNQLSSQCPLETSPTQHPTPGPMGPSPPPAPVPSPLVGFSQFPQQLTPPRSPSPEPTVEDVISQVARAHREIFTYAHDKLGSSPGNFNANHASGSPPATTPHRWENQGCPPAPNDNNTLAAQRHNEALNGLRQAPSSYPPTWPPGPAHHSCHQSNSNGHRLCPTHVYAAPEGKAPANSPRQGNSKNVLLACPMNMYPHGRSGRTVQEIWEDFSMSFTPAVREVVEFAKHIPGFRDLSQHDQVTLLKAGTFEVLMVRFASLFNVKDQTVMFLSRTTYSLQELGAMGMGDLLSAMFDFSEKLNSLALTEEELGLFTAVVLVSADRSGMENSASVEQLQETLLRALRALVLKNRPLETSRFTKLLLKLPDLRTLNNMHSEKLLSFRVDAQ
# PG9 binder = binders of HIV-1 gp120 antibody PG9, primary screen, biochemical, TR-FRET; 360,000 tested, 0.43% active; TR-FRET gp120-PG9 antibody binding; HIV-1 gp120 / PG9 antibody interaction; AID 624416, 2012; inhibition, % at 6.7 µM; in the data active = inhibition above about 8.5%
# NR2E3 ag-1 = NR2E3 agonists in two-hybrid cells, primary screen, cell-based, luminescence, CHO-S, Gal4-NCOR/VP16-NR2E3. 360,000 tested, 0.35% active. Photoreceptor-specific nuclear receptor (Homo sapiens), Q9Y5X4. luciferase. inhibition of corepressor binding, % at 3.98 µM. AID 602229, 2012;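 active = inhibition above the mean of all tested compounds plus 3 SD, cut at about 70% in these data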;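 also: 0% = DMSO with NR2E3 transfected cells and 100% = cells lacking NR2E3 construct; higher means lower luciferase signal from less NR2E3 corepressor binding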
# NR2E3 ag-2 = inhibitors of NR2E3-RetCOR corepressor binding, primary screen, NR2E3 agonist project, biochemical, TR-FRET, GST-NR2E3, biotin-RetCOR. Photoreceptor-specific nuclear receptor (Homo sapiens), Q9Y5X4. 1536-well. inhibition of corepressor binding, % at 4.78 µM. 320,000 tested, 0.12% active. AID 2300, 2010;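 active = percent inhibition above the cutoff of mean plus 3 SD of all tested compounds, set per screening campaign, cut at about 20% in these data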;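 also: 0% = DMSO wells and 100% = biotin wells as full block of FRET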
#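 System: GST-tagged NR2E3 plus biotinylated RetCOR corepressor; Buffer or medium: pH 7.5 Tris-based buffer; Probe or stimulus: RetCOR corepressor, biotinylated, 7 nM; Doses: compound at 4.8 µM, single dose; Schedule: 5 h incubation at 4 °C; Technique: time-resolved FRET; Evaluation: percent inhibition of TR-FRET ratio; Replication: one well per compound, singlicate testing.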
# PG9 bind confirm = binders of anti-gp120 antibody PG9, confirmation, biochemical, TR-FRET | AID 651571, 2012 | shares compounds with PG9 binder | 1,500 tested, 90% active | inhibition, % at 6.7 µM | TR-FRET PG9 antibody binding; in the data active = inhibition above about 9%
# PGV04 Ab binding = binders of control antibody PGV04, counter-screen for PG9 antibody binder project, biochemical, TR-FRET, distinct HIV envelope site | inhibition, % at 6.7 µM | 1,500 tested, 95% active | TR-FRET PGV04 antibody-gp120 binding | shares compounds with PG9 binder | AID 651604, 2012; in the data active = inhibition above about 9.5%
# Rev-erbA confirm = modulators of Rev-erb alpha DNA binding, confirmation, biochemical, FITC-DNA, fluorescence polarization, single point | shares compounds with NR1D1 modulator | 3,000 tested, 61% active | 90 min | activation, % at 25 µM | AID 1259319, 2017;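 active = activation at or above a set limit, or at least 3 SD above the negative control mean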;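 also: 0% = 35 nM protein with DMSO and 100% = 750 nM protein high control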
# RORg counter = modulation of RORgamma DNA binding, dose response, counter-screen for Rev-erb alpha modulator project, biochemical, fluorescence polarization, FITC-DNA. shares compounds with NR1D1 modulator. purified RORgamma protein-FITC-DNA binding. IC50, µM. 910 tested, 8% active. AID 1259320, 2017;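 active = Compounds whose fitted half-maximal concentration for disrupting protein-DNA binding is below 10 micromolar; the record names Rev-erb in its text, so the target is in doubt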
# Numbers without * were called inactive; i = inactive; · = no result given.
SMILES,NR1D1 modulator,PG9 binder,NR2E3 ag-1,NR2E3 ag-2,PG9 bind confirm,PGV04 Ab binding,Rev-erbA confirm,RORg counter
CC(C)(C)N(Cc1cn(Cc2ccccc2)nn1)S(=O)(=O)c1ccccc1Br,4,·,·,·,·,·,·,·
CCN1CCCCC(NC(=O)c2ccc(F)c(F)c2)C1=O (stereo unspecified),-3,·,·,·,·,·,·,·
COc1ccc(-n2c(Cc3cccs3)nnc2SCC(=O)Nc2ccc(OCc3ccccc3)cc2)cc1,3,·,·,·,·,·,·,·
CC(=O)Nc1nnc(SCC(=O)c2ccc3c(c2)Cc2ccccc2-3)s1,55*,10*,-15,-2,21*,49*,18*,·
Cc1nc2ccc(S(=O)(=O)Nc3cc(-c4nc5cccnc5s4)ccc3C)cc2s1,10,-1,-58,0,·,·,·,·
Cc1cccc(C(=O)Nc2nc3ccc(S(C)(=O)=O)cc3s2)c1,36*,34*,-148,·,15*,38*,22*,·
COC(=O)CC1CCc2cc(C)cc(C(=O)CC(C)C)c2O1 (stereo unspecified),-4,·,·,·,·,·,·,·
Cn1cccc1C(=O)N1CCN(S(=O)(=O)c2ccc([N+](=O)[O-])cc2)CC1,-1,·,·,·,·,·,·,·
Cc1ccc(NC(=O)c2sc3ncnc(N4CCN(c5ccccn5)CC4)c3c2C)c(C)c1,8,1,-32,-2,·,·,·,·
COc1ccc2c(c1)CN1CN(C3CCCC3)S(=O)(=O)CC21 (stereo unspecified),-3,·,·,·,·,·,·,·
COc1ccccc1NC(=O)c1sc2ncn(Cc3ccccc3C)c(=O)c2c1C,62*,52*,22,6,55*,74*,23*,·
C=CCNC(=O)NCC1CCN(Cc2ccc(OC)cc2)CC1,1,·,·,·,·,·,·,·
Cc1ccc(S(=O)(=O)N2CCC(C(=O)Nc3ccc4c(c3)OCO4)CC2)cc1,-3,0,-10,6,·,·,·,·
Oc1ccc2ccccc2c1C=NN1CCN(Cc2ccc(Cl)cc2)CC1,3,·,·,·,·,·,·,·
COc1cccc(-c2nc(CS(=O)(=O)CC(=O)Nc3ccccc3C)c(C)o2)c1,1,3,-5,1,·,·,·,·
CCCCSc1nc(SCC(=O)NCc2ccco2)c2c3c(sc2n1)COC(C)(CC)C3 (stereo unspecified),40*,12*,-15,2,10*,17*,28*,·
COc1ccc(/C=C/c2cc(O)cc(OC3OC(CO)C(O)C(O)C3O)c2)cc1 (stereo unspecified),0,-1,-105,·,·,·,·,·
COC(=O)[C@]12C[C@H](CC(=O)NCc3ccc(C)o3)C(=O)N(Cc3ccc(Cl)cc3Cl)C1=C[C@H](C1CCCC1)O[C@@H]2C,4,·,·,·,·,·,·,·
Cc1cc(C)c(NC(=O)CSc2nc3ncc(Br)cc3[nH]2)c(C)c1,124*,39*,3,0,41*,65*,99*,>40
O=C(Nc1ccc(F)cc1)c1cc2cc(Cl)ccc2[nH]1,43*,11*,-55,4,13*,21*,7,·
COc1ccc(-c2cc3ncc(-c4ccccc4)c(N)n3n2)cc1,2,0,-37,·,·,·,·,·
C=CCn1c(COc2ccccc2)nnc1SCC(=O)Nc1ccc(Oc2ccccc2)cc1,4,·,·,·,·,·,·,·
Cc1ccc(NC(=O)Nc2nc3ccc(S(C)(=O)=O)cc3s2)cc1,19*,34*,9,·,31*,42*,8,·
COC(=O)c1c(-c2ccc(F)cc2)csc1NC(=O)c1ccco1,27*,12*,-213,6,18*,25*,16,·
O=C(NC1CCCCCCC1)c1cc(-c2ccccn2)nc2ccccc12,41*,0,4,6,·,·,0,·
SMILES,NR1D1 modulator,PG9 binder,NR2E3 ag-1,NR2E3 ag-2,PG9 bind confirm,PGV04 Ab binding,Rev-erbA confirm,RORg counter
Cc1cc2nc(-c3ccc(SCC(=O)Nc4ccc(S(=O)(=O)N5CCCC5)cc4)nc3)[nH]c2cc1C,31*,16*,-101,-27,8,27*,32*,·
Cc1ccc(C(=O)Nc2nc3ccc(S(C)(=O)=O)cc3s2)cc1C,26*,21*,-7,0,32*,51*,21*,·
Cc1ccc(C(=O)OCc2cc3ccccc3[nH]c2=O)cc1,23*,15*,-14,17,24*,31*,17*,·
Cc1ccc(Sc2ccc(NC(=O)c3ccc(S(C)(=O)=O)cc3Cl)cc2)cc1,46*,48*,1,1,41*,62*,22*,·
Cc1ccc(C(=O)Nc2ccc3c(c2)OCO3)cc1Cl,24*,21*,-57,-1,18*,22*,7,·
COc1cccc(NC(=O)CSc2ncnc3c2oc2ccccc23)c1,685*,69*,-23,0,75*,93*,749*,>40
CCOC(=O)c1cc(C(=O)OCC)c2cc(Br)ccc2n1,40*,11*,1,15,12*,17*,38*,>40
COc1ccc(NC(=O)c2sc3nc(Cc4ccccc4)cc(C(F)(F)F)c3c2N)cc1OC,4,-2,-9,0,·,·,·,·
COc1ccc(-n2ncc3c(NCc4ccc5c(c4)OCO5)ncnc32)cc1,25*,16*,-50,-3,6,9,-3,·
CCOC(=O)N1CCC(NC(=O)c2ccc3c(c2)N(Cc2ccc(C)cc2)CCS3)CC1,30*,22*,-4,2,31*,44*,7,·
COc1ccc2[nH]c(C(=O)Nc3ccc(F)cc3Br)cc2c1,68*,16*,-27,-36,22*,65*,79*,>40
O=C(Nc1ccc2oc(-c3cccc(F)c3)nc2c1)c1ccccc1F,82*,16*,-73,4,40*,59*,42*,>40
Cc1c(C(=O)O)nn(-c2cccc(C(F)(F)F)c2)c(=O)c1C#N,2,0,-20,0,·,·,·,·
